In brackets after ≈: the same amount, converted by molar mass.
Experiments:
Type in all cases: functional
Spodoptera littoralis [1] = test: Insecticidal activity against Spodoptera littoralis neonate larvae assessed as inhibition of larval growth at 132 ppm administered with artificial diet after 6 days by chronic feeding experiment relative to control; conditions: 144 h
Method in brief: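 Neonate S. littoralis larvae (n = 20) from a laboratory colony, fed artificial diet spiked at 132 ppm for 6 days; survival and weight of surviving larvae recorded and expressed as growth inhibition versus untreated controls.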

L5178Y = test: Cytotoxicity against mouse L5178Y cells after 72 hrs by MTT assay; conditions: read-out: ED50 (the source's name)
Method in brief: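 L5178y mouse lymphoma cells in Eagle's MEM plus 10% horse serum, roller tube culture; cultures started at 5×1000 cells/mL, exposed to 0.3–20 μg/mL, incubated 72 h at 37 °C. Growth assessed by MTT assay and by cell counting; ED50 reported in μg/mL.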

Bacillus subtilis = test: Antibacterial activity against Bacillus subtilis 168 at 100 ug after 24 hrs by agar plate diffusion assay; conditions: Bacillus subtilis, 168, 24 h; read-out: IZ
Method in brief: (§1)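 Sterile susceptibility disks (5 mm diameter) loaded with 100 μg compound, placed on agar plates seeded with test bacterium (B. subtilis 168, S. aureus ATCC 25923, E. coli ATCC 25922); plates incubated 24 h at 37 °C, then inhibition zone diameter read.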

Spodoptera littoralis [2] = test: Insecticidal activity against Spodoptera littoralis neonate larvae assessed as inhibition of larval growth drug administered with artificial diet after 6 days by chronic feeding experiment
Method in brief: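 Dose-response feeding assay: neonate S. littoralis larvae (n = 20) held 6 days on artificial diet spiked at 26–132 ppm; survival and surviving-larva weights compared with controls, ED50 (ppm) derived by probit analysis of the dose-response curve.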

Staphylococcus aureus = test: Antibacterial activity against Staphylococcus aureus ATCC 25923 at 100 ug after 24 hrs by agar plate diffusion assay; conditions: ATCC 25923, 24 h, read-out: IZ; method in brief: as §1

SMILES | inhibition at 132 ppm (Spodoptera littoralis [1]) | EC50 (L5178Y) | zone of inhibition at 100 µg/disc (Bacillus subtilis) | ED50 (Spodoptera littoralis [2]) | zone of inhibition at 100 µg/disc (Staphylococcus aureus)
[O-][n+]1ccc2c([nH]c3ccccc32)c1C1=C[C@@]2(O)CC/C=C\CCCCN3CC[C@@H]1[C@]1(C[C@@H]4/C=C\CCCCN4[C@H]12)C3 | 9.5% | 1.6 µg/mL (≈ 2.83 µM) | – | – | –
[O-][n+]1ccc2c([nH]c3ccccc32)c1C1=C[C@@]2(O)CC/C=C\CCCCN3CC[C@@H]1[C@]1(CC/C=C\CCCCN[C@H]12)C3 | 16.2% | 3.2 µg/mL (≈ 5.65 µM) | – | – | –
O[C@]12C=C(c3nccc4c3[nH]c3ccccc34)C3CCN(CCCC/C=C\CC1)C[C@@]31C[C@]34CC[C@H](CCCN3[C@H]12)O4 (some centres undefined) [6-Deoxymanzamine X] | 18.5% | 1.8 µg/mL (≈ 3.19 µM) | – | – | –
O=C1CCCN2[C@@H](CC1)C[C@]13CN4CCCC/C=C\CC[C@](O)(C=C(c5nccc6c5[nH]c5c(O)cccc56)C1CC4)[C@H]23 (some centres undefined) [MANZAMINE F] | 50.6% | 2.3 µg/mL (≈ 3.96 µM) | – | – | –
O=C1CCCN2[C@@H](CC1)C[C@]13CN4CCCC/C=C\CC[C@](O)(C=C(c5nccc6c5[nH]c5ccccc56)C1CC4)[C@H]23 (some centres undefined) [MANZAMINE E] | 0% | 6.6 µg/mL (≈ 11.7 µM) | – | – | –
O[C@]12C=C(c3nccc4c3[nH]c3ccccc34)[C@@H]3CCN(CCCC/C=C\CC1)C[C@@]31CC/C=C\CCCCN[C@H]12 [MANZAMINE J] | 2% | 25 µg/mL (≈ 45.4 µM) | – | – | –
O[C@]12C=C(c3nccc4c3[nH]c3ccccc34)[C@@H]3CCN(CCCC/C=C\CC1)C[C@@]31C[C@@H]3/C=C\CCCCN3[C@H]12 [MANZAMINE A] | 80% | 1.8 µg/mL (≈ 3.28 µM) | 7 mm | 35 ppm | 7 mm
[O-][N+]1=C(C2=C[C@@]3(O)CC/C=C\CCCCN4CC[C@@H]2[C@]2(C[C@@H]5/C=C\CCCCN5[C@H]23)C4)c2[nH]c3ccccc3c2CC1 | 26.4% | 1.6 µg/mL (≈ 2.82 µM) | – | – | –

From ChEMBL document CHEMBL1158283, “Four new bioactive manzamine-type alkaloids from the Philippine marine sponge Xestospongia ashmorica” (1996)
